The test system of test [1] is Nucleic Acid. In words: Stimulation of in vitro Topoisomerase II-Linked DNA Complex Formation and Interference with Etoposide-Induced Cleavage at concentration 50 uM. Format: functional. In outline:
(§1)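 Buffer: 30 mM Tris-HCl pH 7.6, 60 mM KCl, 8 mM MgCl2, 3 mM ATP, 15 mM β-mercaptoethanol and 30 μg/mL BSA, with 4 U topoisomerase II. Reactions ran 30 min at 37 °C. Protein-linked DNA was K+/SDS-precipitated and counted (cpm), mean ± SD of 2–4 determinations.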

For test [2], the system named is KB. Kind of test: Growth inhibitory activity (antiproliferative) against KB cell lines. Type of test: functional, cell-based. The conditions noted are these: Homo sapiens. In outline: (§2)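 Cells (50 000 or 5000 per well) were seeded and left overnight. Compound was diluted from DMSO stocks into medium at 2× final and added in duplicate. After 2 days the cells were trypsinized and suspended in PBS with 0.5% trypan blue. Viable cells, those not staining blue, were counted by hemacytometer. IC50 was read graphically. KB/7d is an etoposide-selected multidrug-resistant subclone with reduced topoisomerase II.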

Test [3] can be described thus: The differential toxicity ratio was defined as IC50(KB/7d)/IC50(KB). Format: functional. The method in brief:
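The ratio IC50(KB/7d)/IC50(KB) uses IC50s from 2-day treatments scored by trypan-blue-excluding hemacytometer counts. KB/7d is an etoposide-selected subclone with reduced topoisomerase II.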

Test [4] concerns KB. In words: Growth inhibitory activity (antiproliferative) against KB/7d cell lines. As to conditions: Homo sapiens. Format: functional, cell-based. In outline: as §2
Test [5] deals with Nucleic Acid. In words: Stimulation of in vitro Topoisomerase II-Linked DNA Complex Formation and Interference with Etoposide-Induced Cleavage at concentration 1 uM. Type of test: functional. The method in brief:
as §1

Test [6] concerns Nucleic Acid. In words: Stimulation of in vitro Topoisomerase II-Linked DNA Complex Formation and Interference with Etoposide-Induced Cleavage at concentration 100 uM. Format: functional. The method in brief:
as §1

For orientation: IC50 means the concentration that gives 50% inhibition. Low readings indicate higher potency, high ones lower potency. On to `COc1cc([C@@H]2c3cc(O)c(O)cc3[C@@H](Nc3ccc([N+](=O)[O-])cc3)[C@H]3COC(=O)[C@H]23)cc(OC)c1O`, for which, in the test with Nucleic Acid [1], the cpm was 661. For the same compound, the IC50 was determined as 0.42 µM with KB [2] and 16.6 µM in the test with KB [4]. Besides, the Ratio in test [3] was 39.

For `COc1cc([C@@H]2c3cc4nc5cc(Cl)c(Cl)cc5nc4cc3[C@@H](Nc3ccc([N+](=O)[O-])cc3)[C@H]3COC(=O)[C@H]23)cc(OC)c1O`, the values for the cpm in the test on Nucleic Acid [1], with Nucleic Acid [5] and in the test with Nucleic Acid [6] were 103, 105 and 101, respectively. For the same compound, the IC50 in the test with KB [2] worked out at 0.48 µM; in the test with KB [4] it was 10.6 µM. Also, in test [3], the Ratio turned out to be 22.

For `COc1cc([C@@H]2c3cc4nc5cc(Cl)c(Cl)cc5nc4cc3[C@H](O)[C@H]3COC(=O)[C@H]23)cc(OC)c1OC`, the figures for the IC50 in the test on KB [2] and with KB [4] were 13.3 µM and 9.2 µM, respectively.

On to `COc1cc([C@@H]2c3cc4nc5ccccc5nc4cc3[C@H](O)[C@H]3COC(=O)[C@H]23)cc(OC)c1OC`, for which the figures for the IC50 in the test on KB [2] and with KB [4] were 23.4 µM and 6.21 µM, respectively.

On to `COc1cc([C@@H]2c3cc4c(cc3[C@@H](O[C@@H]3O[C@@H]5CO[C@@H](C)O[C@H]5[C@H](O)[C@H]3O)[C@H]3COC(=O)[C@H]23)OCO4)cc(OC)c1O` [ETOPOSIDE], for which the cpm worked out at 2460 in the test with Nucleic Acid [1], 216 with Nucleic Acid [5] and 1840 in the test on Nucleic Acid [6]. Moreover, the figures for the IC50 with KB [2] and with KB [4] were 0.164 µM and 23.8 µM, respectively. In test [3], the Ratio worked out at 145.

In the case of `COc1cc([C@@H]2c3cc4nc5cc6ccccc6cc5nc4cc3[C@@H](Nc3ccc([N+](=O)[O-])cc3)[C@H]3COC(=O)[C@H]23)cc(OC)c1O`, half-maximal inhibition in the test on KB [2] (IC50) was put at 6.63 µM.

In the case of `COc1cc([C@@H]2c3cc4nc5ccccc5nc4cc3[C@@H](Nc3ccc([N+](=O)[O-])cc3)[C@H]3COC(=O)[C@H]23)cc(OC)c1O`, the cpm was determined as 309 in the test on Nucleic Acid [1], 320 with Nucleic Acid [5] and 446 with Nucleic Acid [6]. The results for the IC50 in the test with KB [2] and with KB [4] were 0.11 µM and 0.56 µM, respectively. Moreover, the Ratio in test [3] was 5.

`COc1cc([C@@H]2c3cc4c(cc3[C@@H](Nc3ccc([N+](=O)[O-])cc3)[C@H]3COC(=O)[C@H]23)OCO4)cc(OC)c1O` yielded a cpm with Nucleic Acid [1] of 2930. Besides, the figures for the IC50 with KB [2] and with KB [4] were 0.032 µM and 0.55 µM, respectively. Further, the Ratio in test [3] is 17 KB 7d-1.

(Values after ChEMBL document CHEMBL1129535, “Antitumor agents. 164. Podophenazine, 2'',3''-dichloropodophenazine, benzopodophenazine, and their 4 beta-p-nitroaniline derivatives as novel DNA topoisomerase II inhibitors” (J Med Chem, 1996).)
